Measured values of several laboratories.
BCHE: Cholinesterase (BCHE, Homo sapiens, UniProt P06276)
MC4R: Melanocortin receptor 4 (MC4R, Homo sapiens, UniProt P32245)
Oprk1: Kappa-type opioid receptor (Oprk1, Mus musculus, UniProt P33534)

| Structure (SMILES) | target | test | quantity | value |
| --- | --- | --- | --- | --- |
| C=CCOc1ccc(C(=O)/C=C/c2ccc(OC)cc2)c(OS(=O)(=O)c2ccc(OC)cc2)c1I | BCHE | enzyme activity, inhibitor | IC50 | 30100 nM |
| CC(C)c1cc2c(c(O)c1O)[C@@]13CCCC(C)(C)[C@@H]1C[C@@H]2OC3=O | BCHE | enzyme activity, inhibitor | IC50 | 0.95 nM |
| C=CCOc1ccc(C(=O)/C=C/c2cccc(F)c2)c(OS(=O)(=O)c2ccc(OC)cc2)c1I | BCHE | enzyme activity, inhibitor | IC50 | 14500 nM |
| CSCC[C@H](NC(=O)[C@H](CCCNC(=N)N)NC(=O)[C@H](Cc1ccc(O)cc1)NC(=O)[C@@H]1CCCN1C(=O)CNC(=O)[C@H](CCC(=O)O)NC(=O)[C@H](Cc1c[nH]cn1)NC(=O)[C@H](CCCCN)NC(=O)[C@H](CCCCN)NC(=O)[C@H](CCC(=O)O)NC(=O)[C@H](C)N)C(=O)N[C@@H](CCC(=O)O)C(=O)N[C@@H](Cc1c[nH]cn1)C(=O)N[C@@H](Cc1ccccc1)C(=O)N[C@@H](CCCNC(=N)N)C(=O)N[C@@H](Cc1c[nH]c2ccccc12)C(=O)NCC(=O)N[C@@H](CO)C(=O)N1CCC[C@H]1C(=O)N1CCC[C@H]1C(=O)N[C@@H](CCCCN)C(=O)N[C@@H](CC(=O)O)C(=O)O | MC4R | reporter gene, agonist, luciferase | EC50 | 1.46 nM |
| COc1c2c(cc3c1-c1c(cc4c(c1OC)OCO4)C[C@H](C)[C@H](C)C3)OCO2 | Cocaine esterase (CES2, Homo sapiens, UniProt O00748) | enzyme activity, inhibitor, fluorescence | IC50 | 1340 nM |
| C=CCOc1ccc(C(=O)/C=C/c2cccc(F)c2)c(OS(=O)(=O)c2ccc(F)cc2)c1I | BCHE | enzyme activity, inhibitor | IC50 | 30200 nM |
| CC(C)c1cc2c(c(O)c1O)[C@@]13CCCC(C)(C)[C@@H]1[C@@H](O)[C@@H]2OC3=O | BCHE | enzyme activity, inhibitor | IC50 | 1.41 nM |
| COc1cc(/C=C/C(=O)O)ccc1OCc1cn(CC(=O)Nc2ccc(Cl)cc2Cl)nn1 | BCHE | enzyme activity, inhibitor, Ellman | Ki | 1850 nM |
| CC(C)c1cc2c(c(O)c1O)[C@@]13CCCC(C)(C)[C@@H]1[C@H](OC3=O)[C@H]2O | BCHE | enzyme activity, inhibitor | IC50 | 0.75 nM |
| COc1cc2c(cc1OC)CN(CCc1ccc(NC(=O)c3cccc4c(=O)c5cccc(OC)c5[nH]c34)cc1)CC2 | Muscarinic acetylcholine receptor M5 (CHRM5, Homo sapiens, UniProt P08912) | cell-free assay | Ki | > 10000 nM |
| CC(C)c1cc2c(c(O)c1O)[C@@]1(C(=O)O)CCCC(C)(C)[C@@H]1CC2 | BCHE | enzyme activity, inhibitor, absorbance | Ki | 0.49 nM |
| CCCC[C@H](NC(C)=O)C(=O)N[C@H]1CC(=O)NCCCC[C@@H](C(=O)N2CCC[C@@H]2C(=O)N[C@@H](C(=O)N2CCC[C@@H]2C(N)=O)C(C)C)NC(=O)[C@H](Cc2c[nH]c3ccccc23)NC(=O)[C@H](CCCNC(=N)N)NC(=O)[C@@H](Cc2ccccc2)NC(=O)[C@@H]2CCCN2C1=O | MC4R | cAMP, agonist | EC50 | 0.89 nM |
| CC(C)[C@H](CN1CCc2ccccc2C1)NC(=O)c1cccc(-c2cccc(O)c2)c1 | Oprk1 | ligand displacement, radioligand | Ki | 870 nM |
| C=CCOc1ccc(C(=O)/C=C/c2ccc(OC)cc2)c(OS(=O)(=O)c2ccc(F)cc2)c1I | BCHE | enzyme activity, inhibitor | IC50 | 11300 nM |
| CC(C)[C@@H](CN1CCc2ccccc2C1)NC(=O)Cc1c[nH]c2ccccc12 | Oprk1 | ligand displacement, radioligand | Ki | 2750 nM |
| CCCC(=O)CC(=O)N[C@H]1CCOC1=O | qscR (Pseudomonas aeruginosa, UniProt G3XD77) | reporter gene, agonist | EC50 | 13000 nM |
